E-selectin induc – induces E-selectin expression in human endothelial cells; P16581; HUVEC E-selectin immunofluorescence imaging; normalized: neutral wells 0, TNF-alpha wells 100; activation, % at 7.58 µM; actives 0.37% (n = 260,000);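 active means mean E-selectin-positive cell signal at least 10% of the positive control, reached in at least 60% of replicates, without over 20% cell loss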
Target sequence (P16581 whole entry, looked up): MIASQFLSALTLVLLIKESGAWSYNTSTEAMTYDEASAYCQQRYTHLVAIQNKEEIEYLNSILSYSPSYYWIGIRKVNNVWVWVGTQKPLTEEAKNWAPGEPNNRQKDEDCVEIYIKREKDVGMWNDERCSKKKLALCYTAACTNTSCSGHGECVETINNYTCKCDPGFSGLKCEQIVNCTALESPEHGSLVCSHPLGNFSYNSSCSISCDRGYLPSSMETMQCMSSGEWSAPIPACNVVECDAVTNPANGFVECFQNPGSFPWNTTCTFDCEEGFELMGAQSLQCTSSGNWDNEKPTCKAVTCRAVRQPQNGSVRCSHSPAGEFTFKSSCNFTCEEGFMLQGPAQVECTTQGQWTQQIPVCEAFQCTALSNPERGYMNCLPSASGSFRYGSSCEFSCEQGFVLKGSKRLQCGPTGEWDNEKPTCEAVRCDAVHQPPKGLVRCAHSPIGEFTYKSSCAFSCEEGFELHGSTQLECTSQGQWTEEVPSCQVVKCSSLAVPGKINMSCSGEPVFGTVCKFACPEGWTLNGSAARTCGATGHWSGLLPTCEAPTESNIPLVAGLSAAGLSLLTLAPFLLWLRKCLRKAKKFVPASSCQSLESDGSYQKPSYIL
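Test system: HUVEC | Signal: Immunofluorescence imaging | Read-out: Percent E-selectin-positive cells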
DENV2 CPE rescue – protects cells from dengue virus 2 cytopathic effect; DENV2-infected cells, cytopathic effect rescue, plate reader; CPE inhibition, % at 9.99 µM; actives 1.7% (n = 350,000); AID 651640; in the data active means CPE inhibition above about 20%, passing the limit was not always enough; tested in BHK-21 cells;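 further: 0% = median of neutral control wells and 100% = median of positive control wells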
SIRT5 block – blocks human SIRT5 desuccinylation of peptide | AID 652115 | inhibition, % at 15 µM | Q9NXA8 | actives 1.1% (n = 330,000) | Purified SirT5, succinyl-peptide AMC, trypsin-coupled fluorescence; in the data active means inhibition above about 15%
Starred values were filed as active, the others as inactive. A selection: hits, their analogues and other compounds. The true share with any hit is near 2.9%.

Results for C[C@@H]1CN([C@@H](C)CO)C(=O)c2cc(NC(=O)Nc3ccc4c(c3)OCO4)ccc2O[C@H]1CN(C)Cc1ccc(-c2ccccc2)cc1 ?
E-selectin induc: 59.7*; DENV2 CPE rescue: -10.9; SIRT5 block: -5.3

What do the screens show for `COc1ccccc1CCNS(=O)(=O)c1c(C)n(C)c(=O)n(C)c1=O`?
E-selectin induc: 0.6; DENV2 CPE rescue: -6.4; SIRT5 block: 0.8

How did Nc1nonc1-n1nnc(C(=O)N/N=C/c2cccc(Cl)c2)c1CN1CCCCCC1 do in these assays?
E-selectin induc: 0.1; DENV2 CPE rescue: 2.7

What do the screens show for `Cc1ccc(S(=O)(=O)Nc2ccc3c(c2)C(=O)N([C@@H](C)CO)C[C@H](C)[C@@H](CN(C)S(=O)(=O)c2ccccc2)OCCCC[C@@H](C)O3)cc1`?
E-selectin induc: 0.1; DENV2 CPE rescue: inconclusive; SIRT5 block: 19.3*

Results for C/C=C/c1ccc2c(c1)O[C@H](CN(C)Cc1ccccc1)[C@@H](C)CN([C@H](C)CO)S2(=O)=O ?
E-selectin induc: 0.6; DENV2 CPE rescue: 15.5; SIRT5 block: 11.9

Results for CC1CC(C)CN(C(=O)C2CC(=O)N(c3ccc4c(c3)OCCO4)C2)C1 (centres undefined) ?
E-selectin induc: 24.1; DENV2 CPE rescue: 2.6; SIRT5 block: -2.3

How did COc1ccc(NC(=O)Nc2ccc3c(c2)CC(=O)N([C@H](C)CO)C[C@H](C)[C@@H](CN(C)S(=O)(=O)c2cn(C)cn2)O3)cc1 do in these assays?
DENV2 CPE rescue: 21.6*; SIRT5 block: 1.5

Results for Cc1cc(C)n2nc(C(=O)N/N=C/C=C/c3ccccc3)nc2n1 ?
DENV2 CPE rescue: 3.7; SIRT5 block: 6.3

What do the screens show for `CCCNC(=O)NC(=O)CN1CCCC1c1ccc2c(c1)OCCO2` (centres undefined)?
DENV2 CPE rescue: 7.4; SIRT5 block: -1.4

Results for C[C@H]1CCCCO[C@H](CN(C)C(=O)C2CCCCC2)[C@@H](C)CN([C@@H](C)CO)C(=O)c2cc(NC(=O)CCC(F)(F)F)ccc2O1 ?
E-selectin induc: -0.2; SIRT5 block: 4.7

What do the screens show for `CC=Cc1ccc2n(c1=O)C[C@@H]1[C@@H](CO)[C@H](C(=O)NC3CCCC3)N(CCC)[C@H]21` (mixture of isomers)?
E-selectin induc: 0.2; DENV2 CPE rescue: inconclusive; SIRT5 block: 15.4*

Results for CC(C)CC(=O)Nc1nnc(CCc2ccccc2)s1 ?
E-selectin induc: -0.9; DENV2 CPE rescue: -3.1; SIRT5 block: -3.5

Results for COC(=O)C1=C(C)N(Cc2ccc(Cl)cc2)C(=S)NC1c1ccc(OC)cc1 (centres undefined) ?
E-selectin induc: -0.2; DENV2 CPE rescue: 1.4; SIRT5 block: -0.5

Results for CC1CN(c2ccccn2)C(C)CN1C(=S)Nc1ccccc1 (centres undefined) ?
E-selectin induc: -0.1; DENV2 CPE rescue: -3.7; SIRT5 block: 5.4

Results for COc1ccc2c3c([nH]c2c1)[C@@H](CO)N(C(=O)c1cnccn1)CC31CCN(S(C)(=O)=O)CC1 ?
E-selectin induc: -0.2; DENV2 CPE rescue: 33.7*; SIRT5 block: -6.2

Results for CC(C)(C)n1nc2c(c1NC(=O)COc1ccc3ccccc3c1)CS(=O)C2 (centres undefined) ?
E-selectin induc: -0.9; DENV2 CPE rescue: inconclusive; SIRT5 block: 1.4

Results for COc1ccc(-c2nc(CSCC(=O)N3CCC(C(N)=O)CC3)c(C)o2)cc1OC ?
E-selectin induc: 0.2; DENV2 CPE rescue: 1.8; SIRT5 block: -2.4

Results for C[C@H]1CN([C@@H](C)CO)C(=O)Cc2cc(NC(=O)Nc3cccc4ccccc34)ccc2O[C@@H]1CN(C)Cc1ccc(C(=O)Nc2ccccc2N)cc1 ?
E-selectin induc: 13.4; DENV2 CPE rescue: 38.2*; SIRT5 block: 3.9

What do the screens show for `COc1cc(/C=C(\NC(C)=O)C(=O)NC(C)(C)CC(C)(C)C)ccc1OC(C)=O`?
DENV2 CPE rescue: 15.8; SIRT5 block: -2.1

Results for CS(=O)(=O)C1=NSC2=NC(=O)/C(=C\c3ccc(OS(=O)(=O)c4ccccc4)cc3)C(=N)N21 ?
E-selectin induc: 1.3; DENV2 CPE rescue: 1.9; SIRT5 block: 16.9*

How did C[C@H](CO)N1C[C@H](C)[C@@H](CN(C)Cc2ccc(-c3ccccc3)cc2)Oc2ccc(NC(=O)Nc3ccc4c(c3)OCO4)cc2C1=O do in these assays?
E-selectin induc: 10.5; DENV2 CPE rescue: 1.2; SIRT5 block: -3.8

How did C[C@H]1CCCCO[C@@H](CN(C)C(=O)Nc2ccccc2)[C@@H](C)CN([C@@H](C)CO)C(=O)c2cc(NC(=O)Nc3ccc(C(F)(F)F)cc3)ccc2O1 do in these assays?
E-selectin induc: 0.6; DENV2 CPE rescue: 36.5*; SIRT5 block: -5.8

Results for Cc1[nH]c2ccccc2c1C(=O)CSC(=S)N1CCN(C)CC1 ?
E-selectin induc: -0.4; DENV2 CPE rescue: 55.3*; SIRT5 block: 0.9

What do the screens show for `Cc1nccn1CC(O)COc1ccc(Cl)cc1Cl` (centres undefined)?
DENV2 CPE rescue: 31.1*; SIRT5 block: 1.7

Results for CCC1=C(OC(=O)N(CC)CC)N2C(=O)OC(=NCCc3c[nH]c4ccccc34)[C@]2(C)[C@H]2C1=CC[C@H]1C(=O)NC(=O)[C@H]12 ?
E-selectin induc: -0.1; DENV2 CPE rescue: 27.2*

Results for COc1ccc(OC)c(S(=O)(=O)Nc2cccc3c(O)cccc23)c1 ?
E-selectin induc: 0.3; DENV2 CPE rescue: -4.2; SIRT5 block: -1.0

Results for Cc1noc(C)c1S(=O)(=O)Nc1ccc2c(c1)C(=O)N([C@H](C)CO)C[C@H](C)[C@@H](CN(C)C(=O)CCCN(C)C)OCCCC[C@H](C)O2 ?
E-selectin induc: -0.2; DENV2 CPE rescue: 79.0*

Results for C[C@@H]1CCCCO[C@@H](CN(C)C(=O)CCCN(C)C)[C@H](C)CN([C@@H](C)CO)C(=O)c2cc(NC(=O)Cc3ccccc3)ccc2O1 ?
DENV2 CPE rescue: -6.8; SIRT5 block: -0.5

What do the screens show for `CC1CCCCN1C(=O)CSc1nnc2c(n1)[nH]c1ccc(F)cc12` (centres undefined)?
DENV2 CPE rescue: -0.7; SIRT5 block: -1.9

Results for COc1ccc2c3c([nH]c2c1)[C@H](CO)N(C(=O)c1cnccn1)CC31CN(S(C)(=O)=O)C1 ?
E-selectin induc: 0.4; DENV2 CPE rescue: 17.3; SIRT5 block: -2.4

What do the screens show for `O=C(N[C@@H]1CC[C@@H](CCNS(=O)(=O)c2ccccc2)O[C@H]1CO)c1cccnc1`?
E-selectin induc: -1.8; DENV2 CPE rescue: 32.1*; SIRT5 block: 0.9

Results for Cc1nc2ccc(NC(=O)CS(=O)(=O)c3ccc(F)cc3)cc2s1 ?
E-selectin induc: 0.3; DENV2 CPE rescue: 18.5; SIRT5 block: -0.6

How did C[C@H](CO)N1C[C@H](C)[C@@H](CN(C)Cc2ccc(C(F)(F)F)cc2)Oc2c(NS(=O)(=O)c3ccc(Cl)cc3)cccc2C1=O do in these assays?
E-selectin induc: -0.1; DENV2 CPE rescue: -6.5; SIRT5 block: 8.5

What do the screens show for `Cc1[nH]c2ccccc2c1C(=O)CN1CCCC1`?
DENV2 CPE rescue: 0.8; SIRT5 block: -1.1

Results for CC(C)c1cn(CC[C@H]2CC[C@H](NC(=O)C3CCCCC3)[C@@H](CO)O2)nn1 ?
E-selectin induc: -0.1; DENV2 CPE rescue: 1.1; SIRT5 block: 1.3

Results for Cc1ccc(C(=O)CN2C(=O)c3ccccc3S2(=O)=O)cc1 ?
DENV2 CPE rescue: inconclusive; SIRT5 block: -1.1

What do the screens show for `O=C(COC(=O)c1cc([N+](=O)[O-])ccc1N1CCOCC1)c1ccc(F)cc1`?
DENV2 CPE rescue: -8.9; SIRT5 block: 0.1

What do the screens show for `Cc1ccc(S(=O)(=O)N(C)C[C@@H]2Oc3c(NC(=O)Nc4ccc5c(c4)OCO5)cccc3C(=O)N([C@@H](C)CO)C[C@H]2C)cc1`?
E-selectin induc: -0.1; DENV2 CPE rescue: inconclusive; SIRT5 block: 9.7

Screens from PubChem BioAssay.
